ChEMBL document CHEMBL4007452, “Discovery of an Orally Selective Inhibitor of Signal Transducer and Activator of Transcription 3 Using Advanced Multiple Ligand Simultaneous Docking” (J Med Chem, 2017)
Active and inactive are the calls of the source. No cut-off for these calls is given here.

Tests used:
[1] = molecular target: T1, Signal transducer and activator of transcription 1-alpha/beta (Homo sapiens) (UniProt P42224); assay: Binding affinity to STAT1 (unknown origin) after 30 mins by fluorescence polarization assay
T1 sequence (whole entry): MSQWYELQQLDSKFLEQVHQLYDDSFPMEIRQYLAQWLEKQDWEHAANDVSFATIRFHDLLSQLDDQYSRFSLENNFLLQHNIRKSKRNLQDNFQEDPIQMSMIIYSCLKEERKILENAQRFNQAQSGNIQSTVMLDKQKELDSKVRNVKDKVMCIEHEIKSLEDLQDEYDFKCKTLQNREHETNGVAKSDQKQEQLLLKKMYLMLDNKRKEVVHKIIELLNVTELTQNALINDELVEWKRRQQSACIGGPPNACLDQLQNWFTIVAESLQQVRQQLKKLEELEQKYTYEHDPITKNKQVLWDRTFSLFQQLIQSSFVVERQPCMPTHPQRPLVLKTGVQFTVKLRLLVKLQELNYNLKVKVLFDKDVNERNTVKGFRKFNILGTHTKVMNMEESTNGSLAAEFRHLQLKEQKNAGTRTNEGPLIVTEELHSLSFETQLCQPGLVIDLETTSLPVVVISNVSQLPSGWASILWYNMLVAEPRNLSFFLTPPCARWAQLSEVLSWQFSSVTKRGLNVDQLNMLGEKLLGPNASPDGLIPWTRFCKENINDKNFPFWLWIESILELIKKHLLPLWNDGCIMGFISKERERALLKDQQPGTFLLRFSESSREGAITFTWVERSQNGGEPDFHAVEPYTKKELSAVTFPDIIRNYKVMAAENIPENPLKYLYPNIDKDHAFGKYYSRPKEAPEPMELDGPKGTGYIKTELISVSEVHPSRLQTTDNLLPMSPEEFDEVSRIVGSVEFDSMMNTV
How it was run: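 A competitive fluorescence polarization assay measured displacement of fluorescent phosphopeptide from the SH2 domain of purchased STAT1 or STAT5 protein, using the corresponding peptides.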

[2] = tested on: MDA-MB-231; assay: Effect on total STAT3 level in human MDA-MB-231 cells at 2.5 to 5 uM after 12 hrs by immunoblot analysis; type: ADME, cell-based; conditions: mda-mb-231, 12 h
How it was run: (§1)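 MDA-MB-231 cells at 60–80% confluence were treated 12 h with 10% FBS at 2.5-10 µM or 2.5-5 µM, against a DMSO control. Whole-cell lysates were immunoblotted, with bands quantified as percent of control.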

[3] = molecular target: T1, Signal transducer and activator of transcription 1-alpha/beta (Homo sapiens); assay: Inhibition of STAT1 in human MDA-MB-231 cells assessed as reduction in STAT1 phosphorylation at Y701 site at 2.5 to 10 uM after 12 hrs by immunoblot analysis; type: cell-based
[4] = molecular target: T1, Signal transducer and activator of transcription 1-alpha/beta (Homo sapiens); assay: Inhibition of STAT1 in human MDA-MB-231 cells assessed as reduction in IFN-gamma-induced STAT1 phosphorylation at 2.5 to 5 uM preincubated for 2 hrs followed by IFN-gamma stimulation measured after 30 mins by Western blot analysis; type: cell-based
How it was run: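 MDA-MB-231 cells were allowed to adhere overnight, then serum-starved. They were pretreated 2 h with 2.5-5 µM compound or DMSO and stimulated with IFN-γ (50 ng/mL). Cells were harvested after 30 min and immunoblotted for P-STAT1(Y701) and T-STAT1.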

[5] = molecular target: Epidermal growth factor receptor (Homo sapiens) (UniProt P00533); assay: Inhibition of EGFR in human UW426 cells assessed as reduction in p-ERK1/2 (T202/Y204) level at 1 to 2.5 uM after 24 hrs by immunoblot analysis; type: cell-based
Chain of Epidermal growth factor receptor (Homo sapiens) (P00533 whole entry): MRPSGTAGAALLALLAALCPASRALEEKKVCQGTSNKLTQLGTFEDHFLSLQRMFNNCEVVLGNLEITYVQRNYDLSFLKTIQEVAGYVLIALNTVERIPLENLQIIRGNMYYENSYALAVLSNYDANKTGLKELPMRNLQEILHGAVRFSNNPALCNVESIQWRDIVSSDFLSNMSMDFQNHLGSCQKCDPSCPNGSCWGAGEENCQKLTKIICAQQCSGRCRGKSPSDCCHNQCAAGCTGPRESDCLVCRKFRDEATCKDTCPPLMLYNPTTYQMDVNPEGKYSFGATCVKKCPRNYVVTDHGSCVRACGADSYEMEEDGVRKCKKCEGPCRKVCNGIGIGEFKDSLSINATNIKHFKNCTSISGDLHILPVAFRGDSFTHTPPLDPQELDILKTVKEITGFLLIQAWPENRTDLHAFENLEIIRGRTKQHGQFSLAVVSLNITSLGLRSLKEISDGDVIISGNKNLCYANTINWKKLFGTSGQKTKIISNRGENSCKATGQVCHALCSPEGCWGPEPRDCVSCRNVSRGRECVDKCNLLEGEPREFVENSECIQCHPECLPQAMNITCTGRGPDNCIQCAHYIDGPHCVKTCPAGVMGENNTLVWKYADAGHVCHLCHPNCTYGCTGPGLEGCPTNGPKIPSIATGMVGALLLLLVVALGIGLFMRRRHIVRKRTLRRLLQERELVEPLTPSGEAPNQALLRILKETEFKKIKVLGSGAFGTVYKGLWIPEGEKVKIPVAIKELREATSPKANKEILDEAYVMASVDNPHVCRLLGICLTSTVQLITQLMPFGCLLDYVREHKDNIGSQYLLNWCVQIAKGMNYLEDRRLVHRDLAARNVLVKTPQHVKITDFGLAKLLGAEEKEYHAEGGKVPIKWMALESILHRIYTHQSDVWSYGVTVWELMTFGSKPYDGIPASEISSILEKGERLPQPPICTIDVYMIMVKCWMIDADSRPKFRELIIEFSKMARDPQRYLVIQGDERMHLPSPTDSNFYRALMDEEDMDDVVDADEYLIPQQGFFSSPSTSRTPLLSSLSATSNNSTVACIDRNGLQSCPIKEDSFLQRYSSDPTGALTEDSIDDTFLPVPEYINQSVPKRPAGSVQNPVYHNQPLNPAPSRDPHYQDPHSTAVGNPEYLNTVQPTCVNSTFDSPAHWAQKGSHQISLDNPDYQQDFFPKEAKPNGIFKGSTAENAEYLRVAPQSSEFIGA
How it was run: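 UW426 cells at 60–80% confluence were treated 24 h at 1-2.5 µM with 10% FBS, against a DMSO control, then immunoblotted.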

[6] = tested on: MDA-MB-231; assay: Induction of apoptosis in human MDA-MB-231 cells assessed as increase in cleaved caspase level at 2.5 to 5 uM after 12 hrs by immunoblot analysis; type: functional, cell-based; how it was run: as §1
[7] = tested on: Mus musculus; assay: Acute toxicity in ICR mouse assessed as mortality at 200 to 1000 mg/kg, ip measured up to 2 weeks post-treatment; type: organism-based; conditions: in vivo, 336 h
How it was run: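 ICR mice of both sexes, 7 weeks old, randomized into groups of 10. Each received a single intraperitoneal dose at 200, 400, 600, 800 or 1000 mg/kg.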

[8] = tested on: MDA-MB-231; assay: Anticancer activity against human MDA-MB-231 cells xenografted in BALB/c nude mouse assessed as reduction in tumor volume at 10 mg/kg, po qd administered for 32 days; type: functional; design: scale not given: the % may be the effect or the level left
How it was run: (§2)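 Female athymic BALB/c nude mice, 6 weeks old, bearing s.c. flank MDA-MB-231 xenografts (5 x 10^6 cells). Dosing began at about 100 mm3 tumor volume; 8 mice per group, one tumor each. Drug was given orally in saline, with a saline vehicle control, for 32 days. Caliper L and W measured every other day; volume = 0.5236×L×W².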

[9] = tested on: MDA-MB-231; assay: Anticancer activity against human MDA-MB-231 cells xenografted in BALB/c nude mouse assessed as reduction in tumor volume at 2.5 mg/kg, po qd administered for 32 days; type: functional; design: scale not given: the % may be the effect or the level left; how it was run: as §2
[10] = Tmax in Sprague-Dawley rat plasma at 1 mg/kg, iv measured after 24 hrs by UPLC analysis; type: ADME, organism-based
How it was run: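 Rats dosed i.v. or p.o. Plasma concentrations followed from 2 min to 24 h after dosing. The bioanalytical method was validated to FDA guidelines for selectivity, linearity, LLOQ, accuracy, precision, recovery, matrix effect and stability.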

[11] = Cmax in Sprague-Dawley rat plasma at 1 mg/kg, iv measured after 24 hrs by UPLC analysis; type: ADME, organism-based; design: dose 1 mg/kg, route intravenous
How it was run: (§3)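 Rat plasma sampled from 2 min to 24 h after a single i.v. (1 mg/kg) or p.o. (10 mg/kg) dose. Parameters were derived from the concentration-time profiles. The bioanalytical method was validated to FDA guidelines for selectivity, linearity, LLOQ, accuracy, precision, recovery, matrix effect and stability.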

[12] = AUC (0 to infinity) in Sprague-Dawley rat plasma at 1 mg/kg, iv measured after 24 hrs by UPLC analysis; type: ADME, organism-based; design: dose 1 mg/kg, time infinity, route intravenous; how it was run: as §3
[13] = Apparent volume of distribution in Sprague-Dawley rat plasma at 1 mg/kg, iv measured after 24 hrs by UPLC analysis; type: ADME, organism-based; conditions: read-out: Vz; how it was run: as §3
[14] = MRT (0 to t) in Sprague-Dawley rat plasma at 1 mg/kg, iv measured after 24 hrs by UPLC analysis; type: ADME, organism-based; how it was run: as §3
[15] = Clearance in Sprague-Dawley rat plasma at 10 mg/kg, po measured after 24 hrs by UPLC analysis; type: ADME, organism-based
How it was run: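 Parameters were derived from the concentration-time profiles. The bioanalytical method was validated to FDA guidelines for selectivity, linearity, LLOQ, accuracy, precision, recovery, matrix effect and stability.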

[16] = tested on: Rattus norvegicus; assay: AUMC (0 to infinity) in Sprague-Dawley rat plasma at 10 mg/kg, po measured after 24 hrs by UPLC analysis; type: ADME, organism-based; conditions: in vivo; how it was run: as §3
[17] = MRT (0 to t) in Sprague-Dawley rat plasma at 10 mg/kg, po measured after 24 hrs by UPLC analysis; type: ADME, organism-based; how it was run: as §3
[18] = MRT (0 to infinity) in Sprague-Dawley rat plasma at 10 mg/kg, po measured after 24 hrs by UPLC analysis; type: ADME, organism-based; how it was run: as §3
[19] = molecular target: Signal transducer and activator of transcription 3 (Homo sapiens, UniProt P40763); conditions: 2.5 to 5 uM
Chain of Signal transducer and activator of transcription 3 (P40763 whole entry): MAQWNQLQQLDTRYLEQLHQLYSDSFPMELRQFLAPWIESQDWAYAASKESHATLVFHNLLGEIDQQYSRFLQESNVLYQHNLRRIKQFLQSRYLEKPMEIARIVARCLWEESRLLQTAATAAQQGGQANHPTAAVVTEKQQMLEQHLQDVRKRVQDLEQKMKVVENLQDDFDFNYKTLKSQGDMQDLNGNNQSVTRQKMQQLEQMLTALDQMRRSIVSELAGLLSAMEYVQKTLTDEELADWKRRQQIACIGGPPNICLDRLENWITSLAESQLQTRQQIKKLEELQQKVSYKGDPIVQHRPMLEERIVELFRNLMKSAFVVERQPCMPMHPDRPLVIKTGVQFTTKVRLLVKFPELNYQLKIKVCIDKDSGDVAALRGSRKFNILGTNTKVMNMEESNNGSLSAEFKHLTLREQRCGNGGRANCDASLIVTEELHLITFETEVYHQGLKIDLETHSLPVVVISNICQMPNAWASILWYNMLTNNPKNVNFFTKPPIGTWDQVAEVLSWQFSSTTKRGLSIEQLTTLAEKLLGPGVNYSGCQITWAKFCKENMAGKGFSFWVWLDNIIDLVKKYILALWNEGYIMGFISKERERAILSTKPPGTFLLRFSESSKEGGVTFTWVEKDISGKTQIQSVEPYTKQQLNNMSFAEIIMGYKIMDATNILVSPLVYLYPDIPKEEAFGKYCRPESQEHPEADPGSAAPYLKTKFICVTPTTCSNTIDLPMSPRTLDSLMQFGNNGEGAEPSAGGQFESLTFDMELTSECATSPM

NS(=O)(=O)c1cccc2c1C(=O)C=C(Nc1ccccc1N1CCNCC1)C2=O
Activity [1]: inactive
Activity [2]: Non-Toxic
inhibition [3]: inactive
inhibition [4]: inactive
inhibition [5]: inactive
Activity [6]: Active
Activity [7]: Non-Toxic
Activity [8]: 70%
Activity [9]: 53%
Tmax [10]: 1.98 min
Cmax [11]: 359 ng/mL
AUC(0-inf) [12]: 199 ng·h/mL
Vd [13]: 4.94 L/kg
MRT last at 24 h [14]: 0.55 h
CL/F [15]: 196 mL/min/kg
AUMC [16]: 2002.1 hr2.ng/ml
MRT last at 24 h [17]: 1.87 h
MRT inf [18]: 2.25 h
inhibition [19]: Active
